Measurements as given in publication PMC10840808 (Molecular cancer therapeutics, 2024).
Ends that are not written are not given here.

Columns and labels:
[1] = target: NANOG (Homo sapiens, UniProt Q9H9S0); experiment: Surface plasmon resonance; assay type: binding
Outline: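 Purified active NANOG at 50 μg/mL in 10 mM sodium acetate pH 4.5 was amine-coupled (EDC/NHS, ethanolamine block) to a CM5 chip, targeting 5000 RU, with an unmodified reference cell. Runs used Biacore S200 at 25°C, 1% DMSO/1x PBS-P+ at 30 μL/min. Peptide series: ≥5 concentrations, 100 nM–100 μM, plus repeat and zero. Association 180 s, dissociation 600 s, glycine pH 2.5 regeneration. KD by 1:1 Langmuir kinetics.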

[2] = target: FAK (Homo sapiens, UniProt Q05397); experiment: Surface plasmon resonance; assay type: binding
Sequence of FAK (Q05397 whole entry): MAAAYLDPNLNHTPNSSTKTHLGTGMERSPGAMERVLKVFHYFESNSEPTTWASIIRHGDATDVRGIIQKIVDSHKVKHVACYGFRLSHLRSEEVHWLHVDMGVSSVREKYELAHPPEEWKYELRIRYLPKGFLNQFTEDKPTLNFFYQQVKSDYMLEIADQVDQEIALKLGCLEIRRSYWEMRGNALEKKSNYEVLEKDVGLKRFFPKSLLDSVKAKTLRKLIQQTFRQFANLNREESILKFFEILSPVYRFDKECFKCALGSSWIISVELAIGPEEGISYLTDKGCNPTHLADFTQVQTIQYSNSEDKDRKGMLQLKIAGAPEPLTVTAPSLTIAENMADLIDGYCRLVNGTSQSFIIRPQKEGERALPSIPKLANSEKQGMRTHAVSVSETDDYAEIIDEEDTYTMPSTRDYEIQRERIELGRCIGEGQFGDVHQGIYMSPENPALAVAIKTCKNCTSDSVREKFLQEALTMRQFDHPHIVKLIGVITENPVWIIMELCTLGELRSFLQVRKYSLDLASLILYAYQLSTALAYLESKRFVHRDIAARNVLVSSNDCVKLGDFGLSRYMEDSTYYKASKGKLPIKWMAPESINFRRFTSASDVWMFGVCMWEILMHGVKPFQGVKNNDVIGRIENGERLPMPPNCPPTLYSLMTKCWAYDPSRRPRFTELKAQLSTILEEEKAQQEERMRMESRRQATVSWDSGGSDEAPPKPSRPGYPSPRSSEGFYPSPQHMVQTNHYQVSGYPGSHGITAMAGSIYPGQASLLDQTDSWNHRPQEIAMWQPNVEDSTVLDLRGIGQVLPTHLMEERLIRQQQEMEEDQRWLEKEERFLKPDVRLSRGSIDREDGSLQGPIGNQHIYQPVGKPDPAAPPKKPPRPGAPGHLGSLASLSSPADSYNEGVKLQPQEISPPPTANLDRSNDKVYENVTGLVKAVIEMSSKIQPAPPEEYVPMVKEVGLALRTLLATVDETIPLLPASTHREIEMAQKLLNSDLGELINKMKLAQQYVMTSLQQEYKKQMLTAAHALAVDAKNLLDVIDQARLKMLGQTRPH
Outline: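 Biacore S200 at 25°C, with running buffer 1% DMSO/1x PBS-P+ (filtered, degassed) at 30 μL/min. FAK at 20 μg/mL in 10 mM sodium acetate pH 5.0 was amine-coupled to a CM5 chip, targeting 5000 RU, with unmodified flow cell 1 as reference. Peptide analyte: ≥5 concentrations (100 nM–100 μM) plus a repeat and a blank, multi-cycle. Association 180 s, dissociation 600 s. Regeneration with 10 mM glycine pH 2.5 for 30 s. KD from 1:1 Langmuir fit.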

[3] = test system: MDA-MB-231 cells; experiment: qPCR gene expression; assay type: cell-based; conditions: for expression of NANOG target genes (FABP5, POSTN, NRP2, PIN1, TAGLN) / expression of epithelial cell markers cytokeratin 18 and 19 (KRT18 and KRT19): MDA-MB-231, 7 days of treatment, n=3; for expression of NANOG target genes (FABP5, POSTN, NRP2, PIN1, TAGLN): compared to vehicle or aScr-pep
Outline: (§1)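 Cells were treated for 7 days with test peptide, cytosolic-tail peptide alone, scrambled peptide or vehicle, then analysed by real-time qPCR for NANOG-regulated and keratin genes. CT values were normalized to GAPDH, and dissociation curves checked primer fidelity. n=3 independent experiments, each in technical triplicate; one-way ANOVA.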

[4] = test system: MDA-MB-231 cells; experiment: CellTiter-Glo proliferation; assay type: cell-based; conditions: MDA-MB-231, increasing concentrations, 72 h
Outline: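 MDA-MB-231 cells, grown in DMEM with 1 mM sodium pyruvate and 10% heat-inactivated FCS at 37°C and 5% CO₂, were seeded at 1,000 cells/well. They were exposed for 72 h to Antp peptide alone, test peptide or vehicle (1% DMSO in PBS). Cells were lysed with CellTiter-Glo at day 0 and at 72 h, shaken 10 min in the dark, and luminescence was read. Fold change = 72 h value / day 0 value per group.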

[5] = test system: MDA-MB-231; experiment: Tumorsphere-initiation frequency, extreme limiting-dilution assay; assay type: cell-based; conditions: MDA-MB-231, ELDA, compared to aScr-pep
Outline: (§2)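 Cells were treated with vehicle, Antp alone, Antp-tagged scrambled peptide or test peptide. They were plated in duplicate rows at serial dilutions of 1–20 cells/well, one 96-well plate per condition. Medium was serum-free DMEM with 20 ng/ml bFGF, 10 ng/ml EGF, 2% B27 and 10 μg/ml insulin. After 2 weeks, wells were scored sphere-positive or negative by phase-contrast microscopy. Stem-cell frequency was computed by extreme limiting dilution analysis.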

[6] = test system: MDA-MB-468; experiment: as above; assay type: cell-based; conditions: MDA-MB-468, ELDA, compared to aScr-pep
Outline: as §2

[7] = test system: HCC70; experiment: as above; assay type: cell-based; conditions: HCC70, ELDA, compared to aScr-pep
Outline: as §2

[8] = test system: MCF7; experiment: as above; assay type: cell-based; conditions: MCF7 luminal breast cancer cell line, ELDA, aScr-pep vs aCx26-pep
Outline: as §2

[9] = test system: HCC70 cells; experiment: qPCR gene expression; assay type: cell-based; conditions: HCC70, 10 μM, 7 day treatment, compared to aScr-pep
Outline: as §1

[10] = test system: MCF7 luminal breast cancer cells; experiment: qPCR gene expression; assay type: cell-based; conditions: MCF7, 7 days of treatment, n=3
Outline: as §1

[11] = test system: HCC70 cells; experiment: Subcellular fractionation and immunoblotting for FAK and NANOG; assay type: cell-based; conditions: HCC70, 10 μM, 48 h, immunoblot
Outline: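 15×10⁶ HCC70 cells per 15 cm dish were treated 48 h with 10 μM peptide or 1% DMSO vehicle. A commercial kit gave membrane, cytoplasmic and nuclear fractions. 25 μg per fraction was run on 12% SDS-PAGE and transferred to PVDF. Blots were probed for FAK and NANOG, with HRP secondary 3 h at room temperature. Rhodamine anti-actin and Lamin A/C served as loading controls.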

[12] = test system: MDA-MB-231 luciferase-expressing tumors; assay type: in vivo, NSG mice; conditions: endpoint tumors
Outline: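 MDA-MB-231 cells were made luciferase-expressing by lentivirus and puromycin-selected. 1×10⁶ cells went into the right subcutaneous flank of 6-week-old female NSG mice. At palpability, mice were randomized to 50 μl intratumoral 0.1 mM peptide or vehicle (1% DMSO) every other day for 20 days. Weekly IVIS: D-luciferin 150 mg/kg IP under isoflurane, total flux. Excised tumors were fixed 3 days in 4% PFA, then sectioned and stained (H&E: 7–8 mice/group; IF: 3–4 mice/group, 3 images/mouse). One-way ANOVA.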

[13] = SPR, 25°C, 1% DMSO/1x PBS-P+, 1:1 Langmuir, range given in words
[14] = MDA-MB-231, 10 μM, 7 day treatment, compared to aScr-pep
[15] = immunofluorescence, 3–4 mice per group

Sequence of NANOG (Q9H9S0 whole entry): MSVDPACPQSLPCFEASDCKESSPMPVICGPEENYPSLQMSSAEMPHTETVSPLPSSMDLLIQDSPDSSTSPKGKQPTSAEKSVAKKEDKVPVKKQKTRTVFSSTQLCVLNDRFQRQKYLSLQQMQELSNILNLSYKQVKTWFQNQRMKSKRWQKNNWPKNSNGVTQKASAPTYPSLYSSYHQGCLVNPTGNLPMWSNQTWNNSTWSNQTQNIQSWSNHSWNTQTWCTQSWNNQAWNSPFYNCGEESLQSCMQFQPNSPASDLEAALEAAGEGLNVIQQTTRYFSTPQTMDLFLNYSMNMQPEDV

Cx26 cytosolic tail: peptide fragment of the Cx26 cytosolic (C-terminal) tail, 11 amino acids (RYCSGKSKKPV-NH2)
dissociation constant (KD) with NANOG [1, 13]: nanomolar
dissociation constant (KD) with FAK [2, 13]: micromolar
expression of NANOG target genes (FABP5, POSTN, NRP2, PIN1, TAGLN) [3]: no significant differences
expression of epithelial cell markers cytokeratin 18 and 19 (KRT18 and KRT19) [3]: no significant differences

RYCSG
binding to NANOG by SPR (result in words) [1]: sufficient for binding
binding to FAK by SPR (result in words) [2]: sufficient for binding

aCx26-pep: peptide containing the Cx26 cytosolic tail sequence tagged with an antennapedia (Antp) leader sequence (RQIKIWFQNRRMKWKKRYCSGKSKKPV-NH2)
binding to NANOG by SPR (result in words) [1]: did not significantly alter
binding to FAK by SPR (result in words) [2]: did not significantly alter
cell proliferation (CellTiter-Glo) [4]: not significantly affected
tumorsphere frequency [5]: significantly decreased
tumorsphere frequency [6]: significantly decreased
tumorsphere frequency [7]: significantly decreased
tumorsphere frequency [8]: no significant difference
Oct4 mRNA levels [3, 14]: significant decrease
Sox2 levels [3, 14]: did not observe a change
expression of NANOG target genes (FABP5, POSTN, NRP2, PIN1, TAGLN) [3]: significantly decreased
expression of epithelial cell markers cytokeratin 18 and 19 (KRT18 and KRT19) [3]: significantly increased
Oct4 mRNA levels [9]: significant decrease
Sox2 levels [9]: did not observe a change
NANOG target gene expression [10]: did not significantly change
cytokeratin gene expression [10]: did not significantly change
FAK level in the nuclear fraction [11]: dramatic decreases
NANOG level in the nuclear fraction [11]: dramatic decreases
Ki67 staining (proliferation marker) [12, 15]: decreased
cleaved caspase 3 staining [12, 15]: increased
vimentin staining (EMT marker) [12, 15]: decreased
percent tumor viability (H&E) ([12]; vs vehicle or aScr-pep, 7–8 mice per group): significantly decreased
